Results published in ChEMBL document CHEMBL3091303, “1,3-Dialkyl-substituted tetrahydropyrimido[1,2-f]purine-2,4-diones as multiple target drugs for the potential treatment of neurodegenerative diseases” (Bioorg Med Chem, 2013).

Tests used:
[1] = biological target: T1, MAO-B (amine oxidase [flavin-containing] B) (Homo sapiens, UniProt P27338); assay: Inhibition of human MAO-B at 10 uM relative to control
T1 sequence (P27338 whole entry): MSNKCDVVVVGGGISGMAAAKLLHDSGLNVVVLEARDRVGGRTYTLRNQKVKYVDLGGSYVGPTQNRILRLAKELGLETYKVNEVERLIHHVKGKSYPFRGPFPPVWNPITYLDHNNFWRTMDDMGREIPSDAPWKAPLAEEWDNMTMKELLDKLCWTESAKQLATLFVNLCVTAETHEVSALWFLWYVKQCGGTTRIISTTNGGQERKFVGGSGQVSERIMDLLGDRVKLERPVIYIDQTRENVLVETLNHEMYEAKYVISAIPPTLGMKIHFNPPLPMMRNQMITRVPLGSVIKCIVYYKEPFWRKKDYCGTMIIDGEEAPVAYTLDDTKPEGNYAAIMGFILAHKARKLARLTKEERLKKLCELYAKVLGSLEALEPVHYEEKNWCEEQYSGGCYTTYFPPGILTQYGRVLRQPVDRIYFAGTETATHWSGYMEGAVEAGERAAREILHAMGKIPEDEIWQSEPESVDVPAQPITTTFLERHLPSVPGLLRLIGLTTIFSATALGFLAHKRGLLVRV
Procedure, shortened: (§1)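 Human MAO-A and MAO-B inhibition, screened first at a test concentration of 10 µM.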

[2] = biological target: T2, Amine oxidase [flavin-containing] B (Homo sapiens, UniProt P27338); assay: Inhibition of human MAO-B
T2 sequence (P27338 whole entry): T1 sequence (P27338 whole entry)

[3] = Ratio of Ki for human adenosine A1 receptor to Ki for adenosine A1 receptor in rat brain cortex; type: tissue-based
[4] = biological target: T3, Adenosine receptor A3 (Homo sapiens) (UniProt P0DMS8); assay: Displacement of [3H]PSB-11 from human adenosine A3 receptor expressed in CHO cells relative to control; type: cell-based; parameters: concentration or dose not given beside the values; settings: concentration not given here
T3 sequence (whole entry): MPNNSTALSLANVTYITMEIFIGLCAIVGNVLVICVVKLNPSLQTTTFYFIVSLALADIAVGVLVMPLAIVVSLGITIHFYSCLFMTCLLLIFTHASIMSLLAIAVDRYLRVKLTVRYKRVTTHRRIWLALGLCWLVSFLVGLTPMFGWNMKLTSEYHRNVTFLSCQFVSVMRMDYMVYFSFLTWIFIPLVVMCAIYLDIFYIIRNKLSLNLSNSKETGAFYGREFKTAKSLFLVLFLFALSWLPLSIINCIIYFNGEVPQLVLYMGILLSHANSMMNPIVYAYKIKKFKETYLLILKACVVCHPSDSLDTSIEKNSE

Adenosine receptor A3 = biological target: T4, Adenosine receptor A3 (Homo sapiens, UniProt P0DMS8); assay: Displacement of [3H]PSB-11 from human adenosine A3 receptor expressed in CHO cells; type: cell-based
T4 sequence (P0DMS8 whole entry): T3 sequence (whole entry)

[5] = biological target: T5, Adenosine receptor A2b (Homo sapiens) (UniProt P29275); assay: Displacement of [3H]PSB-603 from human adenosine A2B receptor relative to control; parameters: concentration or dose not given beside the values; settings: concentration not given here
T5 sequence (whole entry): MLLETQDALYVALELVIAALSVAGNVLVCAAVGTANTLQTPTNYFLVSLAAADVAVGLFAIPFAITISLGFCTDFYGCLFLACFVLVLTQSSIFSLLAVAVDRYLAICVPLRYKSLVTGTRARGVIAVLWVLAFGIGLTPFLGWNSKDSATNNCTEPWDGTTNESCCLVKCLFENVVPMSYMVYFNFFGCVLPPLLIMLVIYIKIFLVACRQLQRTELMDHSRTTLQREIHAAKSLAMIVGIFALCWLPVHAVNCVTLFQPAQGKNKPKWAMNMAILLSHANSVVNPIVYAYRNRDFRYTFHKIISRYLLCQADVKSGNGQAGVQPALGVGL

Adenosine receptor A2a [6] = biological target: Adenosine receptor A2a (Rattus norvegicus, UniProt P30543); assay: Displacement of [3H]MSX-2 from adenosine A2A receptor in rat brain striatum; type: tissue-based
Adenosine receptor A2b = biological target: T6, Adenosine receptor A2b (Homo sapiens, UniProt P29275); assay: Displacement of [3H]PSB-603 from human adenosine A2B receptor
T6 sequence (P29275 whole entry): T5 sequence (whole entry)

Adenosine receptor A1 [7] = biological target: T7, Adenosine receptor A1 (Homo sapiens, UniProt P30542); assay: Displacement of [3H]CCPA from human adenosine A1 receptor expressed in CHO cells; type: cell-based
T7 sequence (P30542 whole entry): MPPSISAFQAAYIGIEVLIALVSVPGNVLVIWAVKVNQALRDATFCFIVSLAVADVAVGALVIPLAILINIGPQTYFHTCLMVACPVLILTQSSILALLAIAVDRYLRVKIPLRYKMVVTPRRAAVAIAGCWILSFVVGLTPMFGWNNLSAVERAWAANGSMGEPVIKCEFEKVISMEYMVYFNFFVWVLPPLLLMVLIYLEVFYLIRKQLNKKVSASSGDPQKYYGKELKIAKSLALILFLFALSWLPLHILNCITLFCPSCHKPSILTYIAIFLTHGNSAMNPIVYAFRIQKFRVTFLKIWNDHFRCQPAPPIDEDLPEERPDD
Procedure, shortened: (§2)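 Radioligand binding to human receptors recombinantly expressed in Chinese hamster ovary (CHO) cells. Results are Ki, or % inhibition of radioligand binding at the indicated concentration.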

Adenosine receptor A1 [8] = biological target: T8, Adenosine receptor A1 (Rattus norvegicus, UniProt P25099); assay: Displacement of [3H]CCPA from adenosine A1 receptor in rat brain cortex; type: tissue-based
T8 sequence (P25099 whole entry): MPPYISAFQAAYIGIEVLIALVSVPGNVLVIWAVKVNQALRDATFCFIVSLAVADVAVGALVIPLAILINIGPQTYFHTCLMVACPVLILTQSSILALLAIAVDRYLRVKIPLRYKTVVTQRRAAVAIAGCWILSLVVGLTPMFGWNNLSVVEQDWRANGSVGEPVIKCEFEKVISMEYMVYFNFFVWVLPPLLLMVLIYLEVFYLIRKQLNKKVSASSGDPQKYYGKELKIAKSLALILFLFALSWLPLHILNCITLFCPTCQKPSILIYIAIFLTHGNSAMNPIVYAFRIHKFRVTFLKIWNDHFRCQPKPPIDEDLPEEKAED
Procedure, shortened: (§3)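 Radioligand binding to rat A1 receptors in rat brain cortical membrane preparations. Values are given as Ki, or as % inhibition of radioligand binding at the indicated concentration.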

Adenosine receptor A2a [9] = biological target: T9, Adenosine receptor A2a (Homo sapiens, UniProt P29274); assay: Displacement of [3H]MSX-2 from human adenosine A2A receptor expressed in CHO cells; type: cell-based; procedure, shortened: as §2
Rattus norvegicus = species on record: Rattus norvegicus; assay: Selectivity ratio of Ki for adenosine A2A receptor in rat brain striatum to Ki for adenosine A1 receptor in rat brain cortex; type: tissue-based
[10] = biological target: T10, Adenosine receptor A1 (Homo sapiens) (UniProt P30542); assay: Displacement of [3H]CCPA from human adenosine A1 receptor expressed in CHO cells relative to control; type: cell-based; settings: concentration not given here; procedure, shortened: as §2
T10 sequence (whole entry): T7 sequence (P30542 whole entry)

[11] = test system: Adenosine receptor A1/A2A (Homo sapiens); assay: Selectivity ratio of Ki for human adenosine A1 receptor to Ki for human adenosine A2A receptor
[12] = biological target: T11, Amine oxidase [flavin-containing] A (Homo sapiens, UniProt P21397); assay: Inhibition of human MAO-A; procedure, shortened: as §1
T11 sequence (P21397 whole entry): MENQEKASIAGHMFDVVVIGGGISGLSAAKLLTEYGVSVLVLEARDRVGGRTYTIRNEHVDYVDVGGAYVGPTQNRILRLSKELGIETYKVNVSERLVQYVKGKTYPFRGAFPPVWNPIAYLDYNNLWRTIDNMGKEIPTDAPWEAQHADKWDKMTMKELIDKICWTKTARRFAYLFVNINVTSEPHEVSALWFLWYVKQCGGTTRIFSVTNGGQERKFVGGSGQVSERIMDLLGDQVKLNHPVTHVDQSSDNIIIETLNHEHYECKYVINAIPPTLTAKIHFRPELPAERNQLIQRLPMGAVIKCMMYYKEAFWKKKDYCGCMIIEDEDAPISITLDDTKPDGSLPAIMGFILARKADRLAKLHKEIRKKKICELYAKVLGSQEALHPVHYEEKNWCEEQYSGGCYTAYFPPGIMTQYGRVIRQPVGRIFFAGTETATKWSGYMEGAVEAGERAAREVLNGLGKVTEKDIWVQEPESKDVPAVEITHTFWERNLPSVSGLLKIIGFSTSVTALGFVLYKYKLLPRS

[13] = biological target: T12, MAO-A (amine oxidase [flavin-containing] A) (Homo sapiens, UniProt P21397); assay: Inhibition of human MAO-A at 10 uM relative to control; procedure, shortened: as §1
T12 sequence (P21397 whole entry): T11 sequence (P21397 whole entry)

[14] = biological target: Adenosine receptor A2a (Rattus norvegicus) (UniProt P30543); assay: Displacement of [3H]MSX-2 from adenosine A2A receptor in rat brain striatum relative to control; type: tissue-based; parameters: concentration or dose not given beside the values; settings: concentration not given here
Procedure, shortened: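 Radioligand binding to rat A2A receptors in rat brain striatal membrane preparations, reported as % inhibition of radioligand binding at the indicated concentration.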

[15] = biological target: T13, Adenosine receptor A1 (Rattus norvegicus) (UniProt P25099); assay: Displacement of [3H]CCPA from adenosine A1 receptor in rat brain cortex relative to control; type: tissue-based; parameters: concentration or dose not given beside the values; settings: concentration not given here; procedure, shortened: as §3
T13 sequence (whole entry): T8 sequence (P25099 whole entry)

Adenosine receptor A2a [16] = biological target: T9, Adenosine receptor A2a; assay: Binding affinity to human adenosine A2A receptor

Adenosine receptor A2a (Rattus norvegicus, UniProt P30543), sequence (P30543 whole entry): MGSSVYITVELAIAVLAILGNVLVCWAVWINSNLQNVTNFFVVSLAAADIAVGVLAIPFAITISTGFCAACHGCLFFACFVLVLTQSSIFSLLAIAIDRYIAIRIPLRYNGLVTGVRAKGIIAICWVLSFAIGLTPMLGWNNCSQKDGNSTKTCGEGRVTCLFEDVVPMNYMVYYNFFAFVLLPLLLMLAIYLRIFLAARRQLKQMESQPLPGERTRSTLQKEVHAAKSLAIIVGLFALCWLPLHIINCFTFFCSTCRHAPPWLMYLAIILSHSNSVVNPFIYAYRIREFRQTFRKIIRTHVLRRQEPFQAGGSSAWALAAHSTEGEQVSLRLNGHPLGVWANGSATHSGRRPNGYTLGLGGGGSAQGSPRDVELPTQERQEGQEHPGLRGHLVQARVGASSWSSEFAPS
T9 sequence (P29274 whole entry): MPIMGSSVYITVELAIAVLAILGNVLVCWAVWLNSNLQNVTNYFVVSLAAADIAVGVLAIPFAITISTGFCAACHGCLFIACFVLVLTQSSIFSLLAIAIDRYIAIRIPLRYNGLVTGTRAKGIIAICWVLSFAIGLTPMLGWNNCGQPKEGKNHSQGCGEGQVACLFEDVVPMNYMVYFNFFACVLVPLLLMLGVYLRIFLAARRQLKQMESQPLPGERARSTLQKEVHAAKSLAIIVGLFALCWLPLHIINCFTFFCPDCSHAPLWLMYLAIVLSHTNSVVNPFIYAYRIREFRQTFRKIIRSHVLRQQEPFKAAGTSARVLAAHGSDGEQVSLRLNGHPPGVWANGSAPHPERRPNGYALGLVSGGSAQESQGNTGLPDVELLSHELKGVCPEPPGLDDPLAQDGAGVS
Adenosine receptor A2a (Rattus norvegicus), sequence (P30543 whole entry): as the sequence (P30543 whole entry) above

SMILES	inhibition at 10 µM [1]	IC50 [2]	Ratio Ki [3]	inhibition [4]	Ki (Adenosine receptor A3)	inhibition [5]	Ki (Adenosine receptor A2a [6])	Ki (Adenosine receptor A2b)	Ki (Adenosine receptor A1 [7])	Ki (Adenosine receptor A1 [8])	Ki (Adenosine receptor A2a [9])	Ratio Ki (Rattus norvegicus)	inhibition [10]	Ratio Ki [11]	IC50 [12]	inhibition at 10 µM [13]	inhibition [14]	inhibition [15]	Ki (Adenosine receptor A2a [16])
C#CCn1c(=O)c2c(nc3n2CCCN3CCc2ccccc2)n(C)c1=O	2%	> 10 µM	18	10%	> 1 µM	3%	0.827 µM	> 1 µM	11.6 µM	0.632 µM	1.2 µM								
C#CCn1c(=O)c2c(nc3n2CCCN3c2cccc(OC)c2)n(C)c1=O	36%	> 10 µM	> 10	20%	> 1 µM	8%	3.03 µM	> 1 µM	9.49 µM	0.469 µM									
C#CCn1c(=O)c2c(nc(/C=C/c3cccc(OC)c3)n2C)n(CCCO)c1=O											0.00538 µM								0.00538 µM

The remaining molecules from weak to strong by IC50 [2], led by results:

inhibition at 10 µM [1]	IC50 [2]	Ratio Ki [3]	inhibition [4]	Ki (Adenosine receptor A3)	inhibition [5]	Ki (Adenosine receptor A2a [6])	Ki (Adenosine receptor A2b)	Ki (Adenosine receptor A1 [7])	Ki (Adenosine receptor A1 [8])	Ki (Adenosine receptor A2a [9])	Ratio Ki (Rattus norvegicus)	inhibition [10]	Ratio Ki [11]	IC50 [12]	inhibition at 10 µM [13]	inhibition [14]	inhibition [15]	Ki (Adenosine receptor A2a [16])	SMILES
46%	10 µM		34%	> 10 µM		0.932 µM	3.86 µM	> 10 µM	0.313 µM	0.284 µM	3	21%	> 35						C#CCn1c(=O)c2c(nc3n2CCCN3c2cccc(Br)c2)n(C)c1=O
60%	2.2 µM		24%	> 1 µM	-7%	> 10 µM	> 1 µM		> 1.5 µM					> 10 µM	13%	39%	0%		Cn1c(=O)c2c(nc3n2CCCN3CC(=O)N2CCN(c3ccc(Cl)cc3)CC2)n(C)c1=O
